# A selection: hits, their analogues and other compounds. The true share with any hit is near 2%.
# APJ antagonist: antagonists of human apelin receptor APJ, primary screen, CHO-K1 cells, beta-arrestin complementation, luminescence; 330,000 compounds, 0.32% hits; AID 2521, 2010; P35414; inhibition, % at 20 µM;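 active = inhibition above about 40% at 20 µM, limit read from the data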;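 note: cells challenged with 10 nM apelin-13 agonist together with compound; plate controls were apelin-13 plus DMSO wells for no effect and DMSO wells lacking apelin-13 for full effect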
# CXCR6 inh: CXCR6 receptor inhibitors, primary screen, cell-based, beta-arrestin, luminescence, CHO-K1 PathHunter, 1536-well; AID 602244, 2012; inhibition, % at 20 µM; C-X-C chemokine receptor type 6 (Homo sapiens), O00574; 360,000 compounds, 0.36% hits; in the data active = inhibition above about 34%, passing the limit was not always enough;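 note: antagonist mode with CXCL16 agonist at 10 nM final; 0% = 10 nM CXCL16 with DMSO and 100% = unstimulated wells without agonist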
# Target sequence (O00574 whole entry, looked up): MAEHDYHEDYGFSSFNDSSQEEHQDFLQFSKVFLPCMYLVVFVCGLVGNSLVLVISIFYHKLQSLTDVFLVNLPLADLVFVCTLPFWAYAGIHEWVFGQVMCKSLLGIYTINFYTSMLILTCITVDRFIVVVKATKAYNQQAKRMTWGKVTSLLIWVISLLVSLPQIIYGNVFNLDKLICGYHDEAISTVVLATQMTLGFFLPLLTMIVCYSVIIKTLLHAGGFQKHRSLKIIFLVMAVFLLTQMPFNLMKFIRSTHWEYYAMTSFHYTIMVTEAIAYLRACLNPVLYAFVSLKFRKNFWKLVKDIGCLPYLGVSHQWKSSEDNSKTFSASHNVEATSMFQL
# EBI2 block: EBI2 receptor antagonists, beta-arrestin recruitment, primary screen, cell-based, luminescence, 7a,25-OHC stimulation, uHTS. G-protein coupled receptor 183 (Homo sapiens), P32249. 7a,25-OHC stimulated. inhibition, % at 5 µM. 360,000 compounds, 0.81% hits; in the data active = inhibition above about 38%;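 note: enzyme fragment complementation signal reports receptor beta-arrestin coupling in cells; 0% = agonist plus DMSO wells and 100% = wells without agonist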
# CCR6 antagonist: CCR6 receptor antagonists, primary screen, cell-based, CHO-K1, luminescence, beta-arrestin, uHTS | inhibition, % at 20 µM | 340,000 compounds, 0.49% hits | CHO-K1 CCR6 PathHunter beta-arrestin, CCL20-stimulated;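 active = compounds whose inhibition of the agonist-driven luminescence signal at 20 µM reaches about 50%, limit read from the data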;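 note: cells stimulated with CCL20 at 14 nM final; plate controls were DMSO with CCL20 for no effect and DMSO without agonist for full effect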
# Target sequence (P51684 whole entry, looked up): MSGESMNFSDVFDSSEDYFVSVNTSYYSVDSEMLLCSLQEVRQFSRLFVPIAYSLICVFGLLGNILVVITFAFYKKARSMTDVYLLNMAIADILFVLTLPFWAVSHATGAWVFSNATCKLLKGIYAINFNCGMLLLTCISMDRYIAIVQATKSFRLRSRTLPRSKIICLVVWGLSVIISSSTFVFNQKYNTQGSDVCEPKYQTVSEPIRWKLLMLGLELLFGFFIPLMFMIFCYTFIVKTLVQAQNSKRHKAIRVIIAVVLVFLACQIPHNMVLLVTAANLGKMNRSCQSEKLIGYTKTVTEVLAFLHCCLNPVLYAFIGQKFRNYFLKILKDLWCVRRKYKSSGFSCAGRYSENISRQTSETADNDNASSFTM
# APJ ag: agonists of human apelin receptor APJ, primary screen, CHO-K1 cells, PathHunter beta-arrestin, luminescence; P35414; AID 2520, 2010; 0% DMSO wells, 100% apelin; activation, % at 20 µM; 330,000 compounds, 0.11% hits;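 active = activation more than six SD over the plate average, tested at 20 µM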;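 note: 0% = DMSO alone and 100% = apelin-13 at 10 nM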
#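 Assay system: CHO-K1 APJ beta-arrestin complementation cell line / Compound: single test compound dose, 20 µM final, 1% DMSO / Times: overnight seeding, 90 min compound at 25 °C, 1 h detection / Technique: beta-gal luminescence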
# GAA850 FXN act: FXN promoter activators, primary screen, cell-based, luciferase luminescence, HEK293 lucGAA850 | 360,000 compounds, 0.56% hits | HEK293 lucGAA850 FXN promoter luciferase reporter, 24 h; percent of 10 µM SAHA response | activation, % at 6 µM;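 active = activation above the average of all compounds screened plus 3 SD, cutoff fixed separately per campaign, cut at about 7.5% in these data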;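 note: 0% = DMSO wells and 100% = 10 µM SAHA wells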
# CXCR6 confirm: CXCR6 receptor antagonists, confirmation, cell-based, single concentration, beta-arrestin, luminescence. shares compounds with CXCR6 inh. CHO-K1 CXCR6 PathHunter beta-arrestin. inhibition, % at 20 µM. 700 compounds, 65% hits. AID 602409, 2012;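 active = mean inhibition over four retests above 40%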;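 note: receptor stimulated with 10 nM CXCL16 agonist; beta-galactosidase fragment complementation upon beta-arrestin recruitment to receptor; plate controls were CXCL16 plus DMSO for no effect and DMSO without CXCL16 for full effect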
# Active calls of the source: *; . = no result shown.
SMILES,APJ antagonist,CXCR6 inh,EBI2 block,CCR6 antagonist,APJ ag,GAA850 FXN act,CXCR6 confirm
OCc1ccc(-c2cccc3nccn23)cc1,.,0.8,-14.3,.,.,2.5,.
CCOC(=O)NN=C1c2ccccc2-c2ccccc21,12.7,8.5,-6.9,-13.1,1.4,1.5,.
C/C(=C\C(=O)c1ccccc1)NNC(=O)c1ccc(Cl)cc1,26.9,46.0*,1.8,55.5*,-5.1,0.9,6.0
Cc1cc(Cl)ccc1OCCCC(=O)N1CCOCC1,16.8,-1.5,12.8,-3.3,-1.8,-0.5,.
O=C1C(=C(c2ccccc2)N2CCOCC2)Cc2ccccc21,.,69.8*,23.9,.,.,-1.5,78.0*
COc1ccc(S(=O)(=O)N(C)C[C@H]2Oc3ccc(NS(=O)(=O)c4cn(C)cn4)cc3C(=O)N([C@H](C)CO)C[C@@H]2C)cc1,3.6,-1.5,-9.8,2.0,-2.2,0.5,.
C[C@@H](NC(=O)[C@@H]1CCCN1C(=O)[C@@H]1CCCN1C(=O)c1ccc(Cl)cc1)c1ccccc1,.,1.0,-5.2,.,.,.,.
C[C@@H](NC(=O)c1[nH]cnc1C(=O)Nc1ccccc1F)c1ccccc1,.,42.3*,-27.7,.,.,-0.8,26.3
COc1ccc(OCCN2CCC(C(=O)NC(c3ccc(Cl)cc3)c3cnccn3)CC2)cc1 (centres undefined),.,2.1,10.9,.,.,-0.9,.
CC(C)[C@H](NC(=O)c1c(F)cccc1F)C(=O)OCC(=O)NNC(=O)c1ccccc1,.,-5.5,9.7,.,.,0.8,.
O=C(Nc1c(-c2ccc(Cl)cc2)[nH][nH]c1=O)c1ccccc1Cl,.,-4.3,0.9,.,.,.,.
C=C(C)c1cccc(C(C)(C)NC(=O)NC(c2ccccc2)c2ccc(OC)cc2)c1 (centres undefined),0.6,45.4*,-0.1,13.3,-4.1,1.2,13.0
COc1ccc(OC)c(/C=C/c2ccc3cccc(O)c3n2)c1,37.7,48.4*,23.4,.,-7.1,4.3,59.1*
CCC(=O)OCCNc1cc(Sc2nc3ccccc3[nH]2)c2nonc2c1[N+](=O)[O-],.,101.6*,33.5,117.0*,.,3.9,106.3*
CCSc1ccc(-c2nn(-c3ccccc3)cc2/C=C(/C#N)C(=O)NC)cc1,.,-4.3,-4.9,4.3,.,-0.9,.
CC(=O)NN1C(=O)/C(=C2/Sc3ccc(Cl)cc3N2C)SC1=S,21.4,3.7,0.1,11.2,-4.7,1.9,.
Cc1cc(C)c2c(=O)n(CC(=O)NC3CCCC3)sc2n1,-26.9,99.3*,15.7,14.9,1.7,2.9,33.7
CC(=O)Nc1cccc(OCC(O)Cn2c(C)nc3ccccc32)c1 (centres undefined),16.0,40.5*,-4.3,17.5,2.8,2.1,22.7
CCCC(=O)OCCNc1cc(Sc2nccn2C)c2nonc2c1[N+](=O)[O-],.,99.9*,49.3*,98.6*,.,3.6,105.2*
COc1cc(-c2nn3c(C4CCCCC4)nnc3s2)cc(OC)c1OC,-3.4,1.0,-4.4,-6.9,-1.5,-0.1,.
Cn1cccc1CC(=O)N/N=C/c1ccc(Cl)cc1,7.1,-3.4,23.6,-7.4,-4.3,2.4,.
COCCNC(=O)C1(C)CCN(Cc2ccc3ccccc3c2Br)C1 (centres undefined),.,7.1,7.6,.,.,0.8,.
CCOC(=O)C1CCCN(c2cc(NCCCO)c([N+](=O)[O-])c3nonc23)C1 (centres undefined),17.9,.,.,.,-3.1,.,.
O=S(=O)(/C=C/C=C/S(=O)(=O)c1ccccc1)c1ccccc1,.,69.6*,53.7*,88.6*,.,-16.1,67.4*
O=C(N/N=C/c1ccc(-c2ccccc2Cl)o1)c1ccccc1,1.0,-4.8,4.0,10.2,-2.5,0.8,.
SMILES,APJ antagonist,CXCR6 inh,EBI2 block,CCR6 antagonist,APJ ag,GAA850 FXN act,CXCR6 confirm
C=C1C(=O)[C@]23C[C@H]1CCC2[C@@]1(C)C(C[C@@H]3O)[C@](C)(C(=O)OC)CC[C@@H]1OC(C)=O (some centres undefined),.,68.9*,80.5*,.,.,.,88.8*
Oc1ccc(Cl)c2cccnc12,.,42.7*,16.9,65.7*,.,0.6,60.2*
COc1ccc(CCNC(=O)C2CC(O)CN2S(=O)(=O)c2ccc(Cl)cc2)cc1OC (centres undefined),3.1,0.0,-6.1,2.9,-4.3,0.0,.
COC1CC(NC(C)=O)C(OC(=O)c2ccccc2)C(CBr)O1 (centres undefined),.,-0.4,-4.3,.,.,-0.5,.
O=C(CSc1ccccn1)Nc1ccc(NC(=O)CSc2ccccn2)cc1,-9.0,87.4*,8.6,9.8,-0.1,4.7,9.8
O=C(CCNC(=O)c1ccco1)NCCc1ccc(Cl)cc1,6.7,40.3*,7.6,8.5,-2.4,1.8,16.6
COc1ccc(C(=O)NN/C(C)=C/C(=O)c2ccccc2)cc1,18.9,7.1,-5.5,22.9,-2.9,1.8,.
CCCC(=O)OCCNc1cc(SCc2ccco2)c2nonc2c1[N+](=O)[O-],-22.9,38.2*,-26.0,67.4*,4.6,2.0,52.7*
S=c1nc(-c2ccccc2)[nH]c2ccc(Br)cc12,25.5,42.2*,2.3,29.7,-2.4,2.2,9.4
CCc1nc2c(OCCC3CCCCC3)cccn2c1N(C)C(=O)c1ccc(OC)cc1,.,44.9*,21.7,.,.,-0.8,5.6
COc1ccc2c(CC(=O)N(C)CC3COc4ccccc4O3)coc2c1 (centres undefined),7.6,-6.1,13.4,-6.7,-0.2,0.2,.
COc1ccc(/C=N/NC(=O)c2cccnc2)cc1CN1CCCc2ccccc21,-16.7,-0.4,11.8,0.8,0.0,0.3,.
CCN1C(=O)[C@H]2[C@@H](c3ccc(C)cc3)N3C(=O)N(c4cccc(Cl)c4)C(=O)[C@@]3(C)[C@H]2C1=O,16.6,0.4,-5.8,1.1,-1.8,-0.2,.
Cc1ccc(/C(O)=C/C(=O)C(=O)NC23CC4CC(CC(C4)C2)C3)cc1,28.4,53.4*,-3.8,69.9*,-16.0,0.5,38.5
CCOC(=O)[C@]12CCC=C1N(Cc1ccccc1)C(=O)[C@H](CC(=O)NCc1cccc(C(F)(F)F)c1)C2,.,7.1,7.9,.,.,.,.
O=C1c2ccccc2-n2c1nc1ccccc1c2=O,-28.7,-9.0,3.8,7.0,-7.9,2.4,.
O=C1[C@H]2[C@@H](c3ccc(F)cc3)N3C(=O)N(c4cccc(Cl)c4)C(=O)[C@@]3(Cc3ccc(Cl)cc3)[C@H]2C(=O)N1C1CCCCC1,16.8,-2.4,0.5,5.3,-2.7,0.5,.
O=C(NC(=S)N1CCN(c2ccc(C(F)(F)F)cc2[N+](=O)[O-])CC1)c1cccs1,22.1,52.4*,6.6,.,0.4,-4.5,56.2*
O=C(COC(=O)c1ccco1)NCCNC(=O)COC(=O)c1ccco1,-2.6,35.5*,-1.1,0.8,-2.0,1.0,5.6
CC(NC(=O)Cn1ccsc1=N)C12CC3CC(CC(C3)C1)C2 (centres undefined),-11.1,-8.3,1.4,3.9,-6.9,1.9,.

# Screens (PubChem)
